Results of several laboratories.
Lines come from different studies, so protocols differ.
Cell line: HCT-116
Read-out: cell growth or viability

O=c1[nH]cc(F)c(=O)[nH]1 — IC50 (WST-1; 48 h): 9.5 µM
COc1cc(/C=N/c2nc(SC)nn2-c2ccc(C(=O)O)cc2)ccc1O — IC50 (MTT): 61.1 µM
O=Cc1ccc(CO)o1 — IC50 (WST-1; 48 h): 83.1 µM
O=C(Nc1nnnn1C1CCCCC1)c1ccc2ccccc2c1 — IC50 (48 h): 3.06 µM
Cc1c(NC(=O)c2ccc(C(C)(C)C)cc2)cccc1-c1cn(C)c(=O)c(Nc2ccc(C(=O)N3CCOCC3)cc2)n1 — IC50: > 10 µM
COC(=O)c1cc2ccc(O)cc2oc1=O — IC50 (MTT; 36 h): > 20 µM
NC(=O)NOCCCCCCCCCCCCCCCCCCCC[P+](c1ccccc1)(c1ccccc1)c1ccccc1 — IC50 (imaging): 0.23 µM
CC(C)C[C@H](NC(=O)[C@H](Cc1ccccc1)NC(=O)c1cnccn1)B(O)O — IC50 (ATP luminescence): 0.0097 µM
COc1ccc2oc(=O)cc(CCl)c2c1 — IC50 (MTT; 36 h): > 20 µM
COc1ccc(NC(=O)Nc2ccc(OCc3nccc(OCC(F)(F)F)c3C)cc2)cc1 — IC50 (MTT; 72 h): 19.2 µM
Nc1nc(Oc2ccccc2)nn1-c1ccc(C(=O)O)cc1 — IC50 (MTT): 61.2 µM
COc1c(C)cnc(COc2ccc(NC(=O)Nc3ccc(Cl)c(C(F)(F)F)c3)cc2)c1C — IC50 (MTT; 72 h): 8.17 µM
O=C(/N=C1\SCC(=O)N1C1CCCCC1)c1ccc2ccccc2c1 — IC50 (48 h): 9.12 µM
Cc1ccc(O)c(/C=N/c2nc(Oc3ccccc3)nn2-c2ccc(C(=O)O)cc2)c1 — IC50 (MTT): 74 µM
CC(=O)Oc1ccc2c(CSC(C)=O)cc(=O)oc2c1 — IC50 (MTT; 36 h): > 20 µM
NC(=O)NOCCCC[P+](c1ccccc1)(c1ccccc1)c1ccccc1 — IC50 (imaging): > 600 µM
O=c1c(O)c(-c2ccc(O)cc2)oc2cc(O)cc(O)c12 — IC50 (WST-1; 48 h): 44.7 µM
O=C(NC(=S)NC1CCCCC1)c1ccc2ccccc2c1 — IC50 (48 h): 4.62 µM
CC(=O)Oc1ccc2ccc(=O)oc2c1CBr — IC50 (MTT; 36 h): > 20 µM
CCC[C@H](Nc1nc(-c2ccc(NC(=O)NCC)c(OC)c2)ncc1C)c1cccnc1 — IC50 (fluorescence; 72 h): 0.0477 µM
O=C(NC(=S)NCCNC(=S)NC(=O)c1ccc2ccccc2c1)c1ccc2ccccc2c1 — IC50 (48 h): 1.31 µM
COc1cc([C@@H]2c3cc4c(cc3[C@@H](O[C@@H]3O[C@@H]5CO[C@@H](C)O[C@H]5[C@H](O)[C@H]3O)[C@H]3COC(=O)[C@H]23)OCO4)cc(OC)c1O — IC50 (MTS; 24 h): 29.6 µM
CC(=O)OCCOC(=O)[C@]1(C)CC[C@]2(C)CC[C@]3(C)C4=CC=C5C(=CC(=O)C(O)=C5C)[C@]4(C)CC[C@@]3(C)[C@@H]2C1 — IC50 (MTT; 48 h): 0.47 µM
COc1ccc(O)c(/C=N/c2nc(Oc3ccccc3)nn2-c2ccc(C(=O)O)cc2)c1 — IC50 (MTT): 58.5 µM
CC1=C(O)C(=O)C=C2C1=CC=C1[C@@]2(C)CC[C@@]2(C)[C@@H]3C[C@](C)(C(=O)OCCCCCCCCO)CC[C@]3(C)CC[C@]12C — IC50 (MTT; 48 h): 0.58 µM
CC[C@H](C)C(=O)O[C@H]1C[C@@H](C)C=C2C=C[C@H](C)[C@H](CC[C@@H]3C[C@@H](O)CC(=O)O3)[C@H]21 — IC50 (SRB; 72 h): 6.79 µg/mL
COc1cc(-c2nc(C(=O)Nc3nnc(-c4cc5ccccc5n4C)s3)cc3c2[nH]c2ccccc23)cc(OC)c1OC — IC50 (MTT; 72 h): 6.11 µM
CCN(CC)C(=S)NC(=O)c1ccc2ccccc2c1 — IC50 (48 h): 5.07 µM
Cc1cc(C)n(-c2nc(Nc3ccc(Cl)cc3)nc(-n3nc(C)cc3C)n2)n1 — IC50 (MTT; 72 h): 11 µM
CC1=C(O)C(=O)C=C2C1=CC=C1[C@@]2(C)CC[C@@]2(C)[C@@H]3C[C@](C)(C(=O)OCCCBr)CC[C@]3(C)CC[C@]12C — IC50 (MTT; 48 h): 0.52 µM
CC1CCC(OCn2c[n+](Cc3ccccc3)c3ccccc32)CC1 (stereo not drawn) — IC50 (MTT; 72 h): 21.9 µM
CCn1c(-c2nnc(NC(=O)c3cc4c([nH]c5ccccc54)c(-c4ccc(OC)cc4)n3)s2)cc2ccccc21 — IC50 (MTT; 72 h): 19.9 µM
CC1=C(O)C(=O)C=C2C1=CC=C1[C@@]2(C)CC[C@@]2(C)[C@@H]3C[C@](C)(C(=O)OCCCn4ccc5ccccc54)CC[C@]3(C)CC[C@]12C — IC50 (MTT; 48 h): 2.75 µM
COc1cc(CNC(=O)CCCC/C=C/C(C)C)ccc1O — IC50 (SRB): 40.2 µM
COc1ccc(-c2nc(C(=O)Nc3nnc(-c4cc5ccccc5[nH]4)s3)cc3c2[nH]c2ccccc23)cc1 — IC50 (MTT; 72 h): 4.78 µM
O=C(O)c1ccc(-n2nc(Oc3ccccc3)nc2/N=C/c2cc([N+](=O)[O-])ccc2O)cc1 — IC50 (MTT): 62.8 µM
COc1c(C)cnc(COc2ccc(NC(=O)Nc3cccc(C(F)(F)F)c3)cc2)c1C — IC50 (MTT; 72 h): 12.5 µM
Cn1c(-c2nnc(NC(=O)c3cc4c([nH]c5ccccc54)c(-c4ccc(F)cc4)n3)s2)cc2ccccc21 — IC50 (MTT; 72 h): 14.3 µM
COc1ccnc(COc2ccc(NC(=O)Nc3ccc(Cl)c(C(F)(F)F)c3)cc2)c1OC — IC50 (MTT; 72 h): 18.1 µM
Clc1ccc(C[n+]2cn(CCc3ccccc3)c3ccccc32)cc1 — IC50 (MTT; 72 h): 18.4 µM
Cc1c(OCC(F)(F)F)ccnc1COc1ccc(NC(=O)Nc2cc(F)cc(F)c2)cc1 — IC50 (MTT; 72 h): 52 µM
CC(=O)SCc1cc(=O)oc2cc(O)ccc12 — IC50 (MTT; 36 h): > 20 µM
COc1ccnc(COc2ccc(NC(=O)Nc3cccc(C(F)(F)F)c3)cc2)c1OC — IC50 (MTT; 72 h): 22.9 µM
O=C(NC(=S)N1CCCCC1)c1ccc2ccccc2c1 — IC50 (48 h): 9.12 µM
Cc1c(OCC(F)(F)F)ccnc1COc1ccc(NC(=O)Nc2ccc(Cl)c(C(F)(F)F)c2)cc1 — IC50 (MTT; 72 h): 5.6 µM
COc1cccc2c1C(=O)c1c(O)c3c(c(O)c1C2=O)C[C@@](O)(C(=O)CO)C[C@@H]3O[C@H]1C[C@H](N)[C@H](O)[C@H](C)O1 — IC50 (SRB): 0.11 µM
COc1ccc(NC(=O)Nc2ccc(OCc3nccc(OC)c3OC)cc2)cc1 — IC50 (MTT; 72 h): 13.1 µM
COc1cc([C@@H]2c3cc4c(cc3[C@@H](O[C@@H]3O[C@@H]5CO[C@@H](C)O[C@H]5[C@H](O)[C@H]3O)[C@H]3COC(=O)[C@H]23)OCO4)cc(OC)c1O — IC50 (MTS; 72 h): 18.3 µM
